Test results as given in ChEMBL document CHEMBL3792296, “Synthesis and antiproliferative activity of 9-benzylamino-6-chloro-2-methoxy-acridine derivatives as potent DNA-binding ligands and topoisomerase II inhibitors” (Eur J Med Chem, 2016).
pIC50: −log10 of the molar value. Active and inactive are the calls of the source. The calls are words filed in the database; no cut-off is given here.

Assays:
[1] = system: HeLa; experiment: Antiproliferative activity against human HeLa cells after 48 hrs by MTT assay; format: functional, cell-based
Summary of the method: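 MTT assay: cells seeded at 4-8 × 10³ per well, incubated overnight at 37 °C in 5% CO₂, then given fresh medium with graded compound concentrations or equal DMSO for 48 h. MTT (5 mg/mL solution) added for a further 4 h, formazan dissolved in DMSO, absorbance read at 490 nm. Six cancer cell lines tested.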

[2] = target: DNA topoisomerase 2-alpha (Homo sapiens) (UniProt P11388); experiment: Inhibition of human recombinant topoisomerase 2-alpha expressed in Escherichia coli assessed as reduction in enzyme-mediated relaxation of supercoiled pBR322 DNA at 100 uM after 10 to 15 mins by agarose gel electrophoresis
Summary of the method: (§1)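 Relaxation of 500 ng supercoiled pBR322 by 1 unit human Topo I or Topo IIα, with or without compound, in 20 µL reaction buffer at 37 °C for 10-15 min. Reactions stopped with loading buffer, run on 0.8% agarose in TAE at 80 V for 30 min. Gels stained with ethidium bromide 2.5 µg/mL and viewed under UV.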

[3] = target: DNA topoisomerase 2-alpha (Homo sapiens) (UniProt P11388); experiment: Inhibition of human recombinant topoisomerase 2-alpha expressed in Escherichia coli assessed as reduction in enzyme-mediated relaxation of supercoiled pBR322 DNA at 10 to 50 uM after 10 to 15 mins by agarose gel electrophoresis; summary of the method: as §1
[4] = system: A549; experiment: Cellular uptake in human A549 cells at 1 to 5 uM after 4 hrs by FACS analysis; format: ADME, cell-based; conditions: a549, 4 h
Summary of the method: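 A549 cells treated with 1 or 5 µM for 4 h; 8 and 16 h also examined. Cells trypsinized, pelleted, resuspended in PBS and analysed at once by FACS. Intrinsic compound fluorescence read with 400 nm excitation, at least 10000 cells per sample.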

[5] = system: A549; experiment: Induction of DNA damage in human A549 cells assessed as tail DNA at 5 uM after 24 hrs by propidium iodide staining based comet assay (reference value: 0.02%); format: cell-based
Summary of the method: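 Alkaline comet assay. About 10⁵ A549 cells per well incubated 12 h, then treated 24 h in serum-free medium against a DMSO control. Cells embedded in low-melting agarose, lysed 2 h, alkaline-unwound 0.5 h at 4 °C, electrophoresed at 300 mA for 25 min in the dark. Slides neutralized, PI-stained, 50 random cells scored for % tail DNA.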

[6] = system: A549; experiment: Induction of DNA damage in human A549 cells assessed as increase in gamma-H2AX expression at 1 to 2.5 uM after 48 hrs by Western blot analysis; format: cell-based
Summary of the method: (§2)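 A549 cells grown to 80% confluency, treated with graded concentrations for 48 h, then lysed in Tris-HCl/NaCl/Triton X-100 buffer with protease inhibitors. 40 µg protein resolved on 12 or 15% SDS-PAGE and blotted to PVDF. Primary antibodies used at 1:1000 for 6-8 h, HRP anti-rabbit at 1:2000 for 2 h, ECL detection, β-actin as loading control.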

[7] = system: A549; experiment: Induction of apoptosis in human A549 cells assessed as late apoptotic cells at 10 uM after 36 hrs by Annexin V-FITC/propidium iodide staining based FACS analysis (reference value: 0.29%); format: functional
Summary of the method: (§3)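 A549 cells seeded at 2 × 10⁵ per well, incubated overnight, then treated at 0, 5 or 10 µM. The legend gives 36 or 48 h; the methods section states 24 h. Annexin V-FITC/PI kit staining followed by flow cytometry. Early and late apoptotic cells expressed as cumulative percentage relative to control.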

[8] = system: A549; experiment: Induction of apoptosis in human A549 cells assessed as early apoptotic cells at 10 uM after 48 hrs by Annexin V-FITC/propidium iodide staining based FACS analysis (reference value: 0.94%); format: functional; summary of the method: as §3
[9] = system: A549; experiment: Induction of apoptosis in human A549 cells assessed as increase in expression of cleaved caspase 7 at 1 to 2.5 uM after 48 hrs by Western blot analysis; format: functional, cell-based; summary of the method: as §2
[10] = system: A549; experiment: Induction of apoptosis in human A549 cells assessed as increase in expression of cleaved caspase 9 at 1 to 2.5 uM after 48 hrs by Western blot analysis; format: functional, cell-based; summary of the method: as §2
[11] = system: A549; experiment: Cell cycle arrest in human A549 cells assessed as accumulation at G0/G1 phase at 1 uM after 36 hrs by propidium iodide staining based flow cytometry (reference value: 61.65%); format: functional
[12] = system: A549; experiment: Cell cycle arrest in human A549 cells assessed as accumulation at S phase at 5 uM after 36 hrs by propidium iodide staining based flow cytometry (reference value: 30.73%); format: functional
[13] = system: A549; experiment: Cell cycle arrest in human A549 cells assessed as accumulation at G2/M phase at 0.5 uM after 36 hrs by propidium iodide staining based flow cytometry (reference value: 7.62%); format: functional
[14] = system: A549; experiment: Cell cycle arrest in human A549 cells assessed as accumulation at G2/M phase at 1 uM after 36 hrs by propidium iodide staining based flow cytometry (reference value: 7.62%); format: functional
[15] = system: A549; experiment: Cell cycle arrest in human A549 cells assessed as accumulation at G2/M phase at 5 uM after 36 hrs by propidium iodide staining based flow cytometry (reference value: 7.62%); format: functional
[16] = system: A549; experiment: Cell cycle arrest in human A549 cells assessed as accumulation at G2/M phase after 36 hrs by propidium iodide staining based flow cytometry; format: functional

Chain of DNA topoisomerase 2-alpha (Homo sapiens) (P11388 whole entry): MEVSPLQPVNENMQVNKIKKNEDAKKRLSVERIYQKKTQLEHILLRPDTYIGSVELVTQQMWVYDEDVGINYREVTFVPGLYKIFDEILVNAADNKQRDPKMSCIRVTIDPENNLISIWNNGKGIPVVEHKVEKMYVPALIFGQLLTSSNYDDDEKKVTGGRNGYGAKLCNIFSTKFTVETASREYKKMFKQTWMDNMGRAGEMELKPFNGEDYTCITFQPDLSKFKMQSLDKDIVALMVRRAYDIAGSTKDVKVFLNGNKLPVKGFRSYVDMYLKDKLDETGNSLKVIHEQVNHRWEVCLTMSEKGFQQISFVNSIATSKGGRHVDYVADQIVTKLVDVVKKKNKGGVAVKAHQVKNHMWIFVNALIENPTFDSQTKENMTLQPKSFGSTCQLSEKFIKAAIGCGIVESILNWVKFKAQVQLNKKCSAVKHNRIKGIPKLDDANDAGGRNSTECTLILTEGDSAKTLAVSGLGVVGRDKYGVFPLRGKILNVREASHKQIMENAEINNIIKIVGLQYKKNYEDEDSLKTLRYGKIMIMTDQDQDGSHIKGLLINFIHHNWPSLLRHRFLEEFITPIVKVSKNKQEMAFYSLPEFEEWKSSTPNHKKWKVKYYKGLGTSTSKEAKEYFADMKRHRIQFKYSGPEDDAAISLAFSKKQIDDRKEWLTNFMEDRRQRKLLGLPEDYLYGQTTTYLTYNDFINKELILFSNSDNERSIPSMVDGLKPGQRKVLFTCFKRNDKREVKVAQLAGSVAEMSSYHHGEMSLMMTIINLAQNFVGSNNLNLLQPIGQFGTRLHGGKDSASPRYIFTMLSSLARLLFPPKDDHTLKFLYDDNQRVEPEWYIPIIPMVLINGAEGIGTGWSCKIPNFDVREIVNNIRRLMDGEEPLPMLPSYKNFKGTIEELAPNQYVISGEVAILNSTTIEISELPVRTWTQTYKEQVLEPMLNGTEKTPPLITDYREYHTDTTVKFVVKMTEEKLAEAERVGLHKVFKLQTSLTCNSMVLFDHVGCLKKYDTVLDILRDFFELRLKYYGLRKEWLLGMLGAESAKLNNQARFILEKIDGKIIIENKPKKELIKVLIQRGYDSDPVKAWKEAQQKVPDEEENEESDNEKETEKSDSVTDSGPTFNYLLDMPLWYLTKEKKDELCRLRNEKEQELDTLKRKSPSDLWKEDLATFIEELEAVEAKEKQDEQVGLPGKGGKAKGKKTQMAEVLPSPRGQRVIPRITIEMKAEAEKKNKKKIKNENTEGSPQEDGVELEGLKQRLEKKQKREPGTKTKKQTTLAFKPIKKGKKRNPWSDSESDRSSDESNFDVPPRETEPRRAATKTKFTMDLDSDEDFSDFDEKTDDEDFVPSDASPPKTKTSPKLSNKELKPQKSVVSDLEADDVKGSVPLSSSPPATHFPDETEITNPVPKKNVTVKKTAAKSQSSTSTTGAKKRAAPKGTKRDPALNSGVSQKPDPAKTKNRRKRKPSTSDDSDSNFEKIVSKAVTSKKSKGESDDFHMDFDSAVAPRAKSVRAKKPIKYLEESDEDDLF

COc1ccc(CNc2c3ccc(Cl)cc3nc3ccc(OC)cc23)cc1
pIC50 [1]: 5.77 | inhibition [2]: Active | inhibition [3]: Active | Drug uptake [4]: Active | Activity [5]: 52.3% | Activity [6]: Active | Activity [7]: 88.13% | Activity [8]: 8.8% | Activity [9]: Active | Activity [10]: Active | Activity [11]: 60.83% | Activity [12]: 21.45% | Activity [13]: 8.12% | Activity [14]: 9.62% | Activity [15]: 16.52% | Activity [16]: Dose-dependent effect
